Assay results from ChEMBL document CHEMBL1641456, “Design, synthesis, and pharmacological evaluation of azetedine and pyrrolidine derivatives as dual norepinephrine reuptake inhibitors and 5-HT(1A) partial agonists” (Bioorg Med Chem Lett, 2011).

target: Sodium-dependent dopamine transporter (Homo sapiens, UniProt Q01959); assay: Displacement of [3H]WIN-35,428 from human DAT by scintillation proximity assay; conditions: not given
How it was run: (§1)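 Human transporter binding by scintillation proximity assay: inhibition of [³H]nisoxetine (NET), [³H]WIN 35,428 (DAT) or [³H]citalopram (SERT) binding measured. Ki values are the mean of at least two experiments, each run in duplicate.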

Sodium-dependent dopamine transporter, sequence (Q01959 whole entry): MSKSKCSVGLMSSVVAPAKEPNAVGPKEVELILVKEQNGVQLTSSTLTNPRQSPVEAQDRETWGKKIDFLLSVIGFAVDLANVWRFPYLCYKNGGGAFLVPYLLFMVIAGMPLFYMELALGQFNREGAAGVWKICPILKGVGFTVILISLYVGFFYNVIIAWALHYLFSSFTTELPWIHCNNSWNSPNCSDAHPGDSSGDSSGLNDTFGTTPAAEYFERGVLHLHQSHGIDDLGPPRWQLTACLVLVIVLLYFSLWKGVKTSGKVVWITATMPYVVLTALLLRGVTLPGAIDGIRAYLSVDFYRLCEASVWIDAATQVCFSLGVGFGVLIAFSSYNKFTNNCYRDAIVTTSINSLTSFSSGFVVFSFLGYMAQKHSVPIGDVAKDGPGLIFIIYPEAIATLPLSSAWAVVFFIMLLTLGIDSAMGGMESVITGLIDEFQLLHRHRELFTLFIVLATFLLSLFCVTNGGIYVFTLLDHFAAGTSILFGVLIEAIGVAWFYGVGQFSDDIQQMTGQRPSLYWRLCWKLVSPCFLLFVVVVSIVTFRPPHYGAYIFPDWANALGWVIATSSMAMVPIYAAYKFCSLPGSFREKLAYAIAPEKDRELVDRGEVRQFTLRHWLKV

Structure (SMILES) | Ki
Fc1ccccc1Oc1ccccc1OC1CCNC1 (stereo not given) | > 6220 nM
Fc1cccc(Oc2ccccc2Cl)c1OC1CCNC1 (stereo not given) | 2030 nM
Fc1cccc(Cl)c1Oc1ncccc1OC1CCNC1 (stereo not given) | > 4620 nM
Fc1ccccc1Oc1ccccc1OC1CNC1 | 2040 nM
c1ccc(Oc2ccccc2OC2CNC2)cc1 | 2090 nM
Fc1cccc(Cl)c1Oc1ncccc1OC1CNC1 | > 4260 nM

More lines, now with the values ahead:

Ki | Structure (SMILES)
> 5590 nM | Fc1ccccc1Oc1cccc(F)c1OC1CCCNC1 (stereo not given)
2190 nM | Fc1ccccc1Oc1cccc(F)c1OC1CCNCC1
> 6410 nM | Fc1cccc(F)c1Oc1cccc(F)c1OC1CNC1
> 5870 nM | Fc1cccc(Cl)c1Oc1cccc(F)c1O[C@H]1CCNC1
> 4860 nM | Fc1ccccc1Oc1cccc(F)c1OC1CNC1
3880 nM | Fc1ccccc1Oc1cccc(F)c1OC1CCNC1 (stereo not given)

test system: not listed separately; assay: Drug level in rat brain at 10 mg/kg, sc after 1 hr; assay type: ADME, organism-based; parameters: dose 10 mg/kg, route subcutaneous; conditions: read-out: Drug uptake
How it was run: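 Rats dosed subcutaneously at 10 mg/kg; total brain drug concentration measured 1 h post-dose. Reported as mean with SEM, n = 4.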

concentration at 1 h | Structure (SMILES)
2230 ng/mL | Fc1ccccc1Oc1cccc(F)c1C1CCNCC1

test system: Rattus norvegicus; assay: In vivo NET occupancy in rat brain at 10 mg/kg, sc after 1 hr; assay type: functional; conditions: route subcutaneous
How it was run: (§2)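 Ex vivo receptor occupancy of NET and 5-HT1A in rat brain, collected 1 h after 10 mg/kg subcutaneous dosing.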

Structure (SMILES) | Activity
Fc1ccccc1Oc1cccc(F)c1C1CCNCC1 | 80%

target: Sodium-dependent noradrenaline transporter (Homo sapiens, UniProt P23975); assay: Displacement of [3H]nisoxetine from human NET by scintillation proximity assay; conditions: not given; how it was run: as §1
Sequence (P23975 whole entry): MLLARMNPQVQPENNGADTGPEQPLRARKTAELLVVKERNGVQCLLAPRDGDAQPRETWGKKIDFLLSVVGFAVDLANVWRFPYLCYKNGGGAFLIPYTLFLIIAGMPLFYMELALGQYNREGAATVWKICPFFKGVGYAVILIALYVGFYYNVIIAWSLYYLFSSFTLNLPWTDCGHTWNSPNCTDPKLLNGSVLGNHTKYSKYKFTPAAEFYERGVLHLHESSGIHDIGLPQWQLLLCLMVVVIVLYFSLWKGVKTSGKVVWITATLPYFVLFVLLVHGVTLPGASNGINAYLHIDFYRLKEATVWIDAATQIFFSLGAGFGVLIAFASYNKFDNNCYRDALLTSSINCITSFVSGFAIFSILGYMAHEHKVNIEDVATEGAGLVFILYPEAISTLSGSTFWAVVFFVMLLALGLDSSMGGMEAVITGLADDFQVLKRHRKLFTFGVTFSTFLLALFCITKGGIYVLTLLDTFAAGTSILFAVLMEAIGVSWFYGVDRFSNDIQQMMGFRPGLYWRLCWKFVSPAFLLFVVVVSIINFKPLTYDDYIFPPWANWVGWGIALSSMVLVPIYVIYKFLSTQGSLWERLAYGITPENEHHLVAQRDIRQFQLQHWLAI

Structure (SMILES) | Ki
Fc1ccccc1Oc1ccccc1OC1CCNC1 (stereo not given) | 1350 nM
Fc1cccc(Oc2ccccc2Cl)c1OC1CCNC1 (stereo not given) | 192 nM
Fc1cccc(Cl)c1Oc1ncccc1OC1CCNC1 (stereo not given) | 1140 nM
Fc1ccccc1Oc1ccccc1OC1CNC1 | 528 nM
c1ccc(Oc2ccccc2OC2CNC2)cc1 | 1640 nM
Fc1cccc(Cl)c1Oc1ncccc1OC1CNC1 | 73 nM

Other lines, results leading:

Ki | Structure (SMILES)
1950 nM | Fc1ccccc1Oc1cccc(F)c1OC1CCCNC1 (stereo not given)
489 nM | Fc1ccccc1Oc1cccc(F)c1OC1CCNCC1
482 nM | Fc1cccc(F)c1Oc1cccc(F)c1OC1CNC1
1010 nM | Fc1cccc(Cl)c1Oc1cccc(F)c1O[C@H]1CCNC1
507 nM | Fc1ccccc1Oc1cccc(F)c1OC1CNC1
1020 nM | Fc1ccccc1Oc1cccc(F)c1OC1CCNC1 (stereo not given)

test system: Rattus norvegicus; assay: In vivo 5HT1A receptor occupancy in rat brain at 10 mg/kg, sc after 1 hr; assay type: functional; conditions: route subcutaneous; how it was run: as §2

Structure (SMILES) | Activity
Fc1ccccc1Oc1cccc(F)c1C1CCNCC1 | 62%

target: T1, 5-hydroxytryptamine receptor 1A (Homo sapiens, UniProt P08908); assay: Displacement of [3H]8-OH-DPAT from human cloned 5HT1A receptor by liquid scintillation spectrophotometry; conditions: not given
T1 sequence (P08908 whole entry): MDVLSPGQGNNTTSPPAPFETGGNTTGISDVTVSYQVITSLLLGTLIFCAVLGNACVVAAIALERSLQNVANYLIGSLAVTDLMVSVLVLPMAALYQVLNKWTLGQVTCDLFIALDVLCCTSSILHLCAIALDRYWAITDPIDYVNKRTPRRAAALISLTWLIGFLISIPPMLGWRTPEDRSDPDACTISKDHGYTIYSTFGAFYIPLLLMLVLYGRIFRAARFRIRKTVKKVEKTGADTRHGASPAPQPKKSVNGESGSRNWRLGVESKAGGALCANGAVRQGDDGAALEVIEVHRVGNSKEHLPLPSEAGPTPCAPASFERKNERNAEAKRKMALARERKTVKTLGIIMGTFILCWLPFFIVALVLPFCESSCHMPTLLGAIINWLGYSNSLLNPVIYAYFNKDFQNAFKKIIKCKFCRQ

Structure (SMILES) | Ki
Fc1ccccc1Oc1ccccc1OC1CCNC1 (stereo not given) | 193 nM
Fc1cccc(Oc2ccccc2Cl)c1OC1CCNC1 (stereo not given) | 19 nM
Fc1cccc(Cl)c1Oc1ncccc1OC1CCNC1 (stereo not given) | 203 nM
Fc1ccccc1Oc1ccccc1OC1CNC1 | 22 nM
c1ccc(Oc2ccccc2OC2CNC2)cc1 | 57 nM
Fc1cccc(Cl)c1Oc1ncccc1OC1CNC1 | 64 nM

Other lines, results leading:

Ki | Structure (SMILES)
90 nM | Fc1ccccc1Oc1cccc(F)c1OC1CCCNC1 (stereo not given)
30 nM | Fc1ccccc1Oc1cccc(F)c1OC1CCNCC1
< 3 nM | Fc1cccc(F)c1Oc1cccc(F)c1OC1CNC1
12 nM | Fc1ccccc1Oc1cccc(F)c1OC1CNC1
8 nM | Fc1ccccc1Oc1cccc(F)c1OC1CCNC1 (stereo not given)

target: Sodium-dependent serotonin transporter (Homo sapiens, UniProt P31645); assay: Displacement of [3H]citalopram from human SERT by scintillation proximity assay; conditions: not given; how it was run: as §1
Sequence (P31645 whole entry): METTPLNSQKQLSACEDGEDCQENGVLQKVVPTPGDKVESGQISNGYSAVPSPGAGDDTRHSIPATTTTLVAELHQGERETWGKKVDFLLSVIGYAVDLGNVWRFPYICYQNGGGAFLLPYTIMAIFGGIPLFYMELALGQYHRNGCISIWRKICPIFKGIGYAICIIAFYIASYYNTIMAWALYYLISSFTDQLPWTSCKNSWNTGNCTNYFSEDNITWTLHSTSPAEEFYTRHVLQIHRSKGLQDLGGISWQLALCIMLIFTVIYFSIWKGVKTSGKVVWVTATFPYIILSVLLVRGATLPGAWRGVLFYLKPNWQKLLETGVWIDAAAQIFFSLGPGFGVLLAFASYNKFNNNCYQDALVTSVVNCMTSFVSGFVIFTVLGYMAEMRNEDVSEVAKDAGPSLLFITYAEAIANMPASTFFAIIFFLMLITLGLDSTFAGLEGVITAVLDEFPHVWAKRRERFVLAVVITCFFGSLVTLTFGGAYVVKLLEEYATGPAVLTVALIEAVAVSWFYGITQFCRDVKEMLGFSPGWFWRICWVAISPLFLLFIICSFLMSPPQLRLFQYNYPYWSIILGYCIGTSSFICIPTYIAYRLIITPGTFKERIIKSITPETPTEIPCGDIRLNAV

Structure (SMILES) | Ki
Fc1ccccc1Oc1ccccc1OC1CCNC1 (stereo not given) | > 4710 nM
Fc1cccc(Oc2ccccc2Cl)c1OC1CCNC1 (stereo not given) | 2230 nM
Fc1cccc(Cl)c1Oc1ncccc1OC1CCNC1 (stereo not given) | > 6130 nM
Fc1ccccc1Oc1ccccc1OC1CNC1 | > 4710 nM
c1ccc(Oc2ccccc2OC2CNC2)cc1 | 2670 nM
Fc1cccc(Cl)c1Oc1ncccc1OC1CNC1 | > 6280 nM

The remaining lines, values ahead:

Ki | Structure (SMILES)
> 4710 nM | Fc1ccccc1Oc1cccc(F)c1OC1CCCNC1 (stereo not given)
> 4650 nM | Fc1ccccc1Oc1cccc(F)c1OC1CCNCC1
> 4620 nM | Fc1cccc(F)c1Oc1cccc(F)c1OC1CNC1
> 4530 nM | Fc1cccc(Cl)c1Oc1cccc(F)c1O[C@H]1CCNC1
> 4710 nM | Fc1ccccc1Oc1cccc(F)c1OC1CNC1
> 4710 nM | Fc1ccccc1Oc1cccc(F)c1OC1CCNC1 (stereo not given)
